Values belong to the compound of their own block, whether it stands above or below them.
Columns and labels:
[1] = system: EV-D68; test: Plaque formation assay in RD cells; type: cell-based, Enterovirus D68; conditions: concentration of 1 μM
In short: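 RD cells grown overnight received serially diluted virus stock plus test compound for 1.5 h. The supernatant was then removed and replaced with a 2× DMEM overlay containing 2% low-melting agarose.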

[2] = system: EV-D68 VP1 expression; test: Western blot assay of viral VP1 in RD cells; type: cell-based, Enterovirus D68; conditions: EV-D68-infected RD cells, MOI 0.01, 12 hpi
In short: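 RD cells (8.0 × 10^4 per well) were seeded and infected after 24 h with EV-D68 at MOI 0.01, with gradient-diluted test compound or DMSO, for 1.5 h. Cells were lysed in RIPA at 12 hpi. Equal protein was run on 10% SDS-PAGE, transferred to PVDF and blocked with 5% skim milk. Blots were probed with anti-EV-D68 and tubulin antibodies, then HRP secondaries, with ECL detection.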

[3] = system: EV-D68 VP1 expression; test: Immunofluorescence assay of viral VP1 in RD cells; type: cell-based, Enterovirus D68; conditions: EV-D68-infected RD cells, MOI 1, 12 h
In short: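 RD cells were infected with EV-D68 at MOI 1 in the presence of test compound for 12 h. They were then fixed with 4% formaldehyde for 30 min, permeabilized with 0.1% Triton X-100 for 30 min and blocked with 5% bovine serum. Staining used rabbit anti-VP1 with an Alexa-546 secondary and 1 μM Hoechst33342 for nuclei, followed by fluorescence microscopy imaging.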

[4] = system: EV-D68 strain STL-2014-12; test: CPE reduction assay, EV-D68 STL-2014-12 in RD cells; type: cell-based, Enterovirus D68; conditions: for EC50: Enterovirus D, EVD68, RD, CPE assay, anti-EV-D68 activity; for anti-EV-D68 activity: running text on series 1 SAR
[5] = Liver microsome stability assay, dog; type: in vitro ADME; conditions: beagle, liver microsomes
In short: (§1)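 Test compound (1 μM final) was incubated at 37 °C with rat, beagle dog or human liver microsomes (0.5 mg/mL protein) and 1 mM NADPH, with a parallel no-NADPH control. Aliquots were quenched at 0, 5, 15, 30 and 60 min in solution containing internal standard, centrifuged at 4 °C and analysed by LC-MS/MS. t1/2 and intrinsic clearance were derived from compound depletion.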

[6] = Pharmacokinetic study in SD rats; type: in vivo; conditions: male, rat, plasma, iv, 1 mg/kg
In short: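 Male SD rats (6–9 or 6–8 weeks old, depending on compound; n = 3) received a single iv dose of 1 mg/kg. The vehicle was 5% DMSO/5% Solutol HS-15/90% water or 5% DMSO/95% HP-β-CD in water. Jugular blood was taken into heparin at 0.083, 0.25, 0.5, 1, 2, 4, 6 and 24 h. Plasma, obtained by centrifugation at about 4 °C, was assayed by LC-MS/MS.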

[7] = system: EV-D68; test: Time of drug addition assay; type: cell-based, Enterovirus D68; conditions: 2 μM, RD cells, 0.01 MOI, viral load by qRT-PCR
[8] = system: EV-D68 virions; test: Thermoprotection assay; design: species or system Enterovirus D68; conditions: 12.5 μM, heated 2 min, TCID50
In short: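 Virus (2 × 10^6 PFU/ml) was preincubated with test compound (12.5 μM) or DMSO for 30 min at 33 °C. It was then heated for 2 min at 37–59 °C and rapidly cooled to 4 °C. Residual titre was measured by TCID50 on RD cells: 10-fold virus dilutions, CPE scored after 72 h, Reed–Muench calculation.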

[9] = Liver microsome stability assay, rat; type: in vitro ADME; conditions: liver microsomes
In short: as §1

[10] = Liver microsome stability assay, human; type: in vitro ADME; conditions: liver microsomes
In short: as §1

[11] = system: various EV-D68 strains; test: CPE assay, various EV-D68 strains; type: cell-based; conditions: Enterovirus D, EVD68
In short: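 RD cells (DMEM, 10% FBS, 37 °C, 5% CO2) were seeded at 1.5 × 10^4/well and grown for 24 h. They were infected with 100 TCID50 of strain STL-2014-12, US/KY/14-18953, US/MO/14-18947 or Fermon, plus test compound in 3-fold dilutions (0.01–200 μM) or DMSO, for 72 h at 37 °C. ATP was read by CellTiter-Glo luminescence and normalised to uninfected and infected controls. EC50 is the concentration giving a 50% ATP increase.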

[12] = system: EV-D68 virions; test: Particle stability thermal release assay; design: species or system Enterovirus D68; conditions: 10 μg/mL, 1.5 μg purified EV-D68, SYTO9
In short: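 Test compound (10 μg/mL) or DMSO was mixed with 1.5 μg EV-D68 and SYTO9 nucleic-acid dye, at 5% DMSO. The mixture was held at 33 °C for 15 min, then ramped from 25 to 99 °C. Fluorescence was recorded in triplicate at 1 °C steps, and melting temperature was taken from the negative first-derivative curve.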

SMILES: Cl.Nc1ccc(-c2ccc3ncc(-c4noc(C(F)(F)F)n4)cc3c2)cc1 [19·HCl, 4-(3-(5-(Trifluoromethyl)-1,2,4-oxadiazol-3-yl)quinolin-6-yl)aniline Hydrochloride]
- replication of EV-D68 virus particles (plaque formation) [1]: significantly inhibited the replication of EV-D68 virus particles
- expression level of viral VP1 [2]: significantly inhibited the expression level of viral VP1 in a dose-dependent manner
- expression level of viral VP1 [3]: significantly inhibited the expression level of viral VP1 in a dose-dependent manner

- EC50 [4]: > 10 µM
SMILES: CCCc1ccc(-c2ccc3ncc(C(=O)OCC)cc3c2)cc1 [Compound 10, Ethyl 6-(4-Propylphenyl)quinoline-3-carboxylate]

- EC50 [4]: > 10 µM
SMILES: CCOC(=O)c1cnc2ccc(-c3cccc(N)c3)cc2c1 [Compound 11, Ethyl 6-(3-Aminophenyl)quinoline-3-carboxylate]

SMILES: CCOC(=O)c1cnc2ccc(-c3cn[nH]c3)cc2c1 [Compound 17, Ethyl 6-(1H-Pyrazol-4-yl)quinoline-3-carboxylate]
- anti-EV-D68 activity [4]: complete loss of activity

SMILES: CCOC(=O)c1cnc2ccc(-c3ccc(C(N)=O)cc3)cc2c1 [Compound 18, Ethyl 6-(4-Carbamoylphenyl)quinoline-3-carboxylate]
- anti-EV-D68 activity [4]: inactivation

- CLint scaled at 1 h, 1 µM [5]: 116 mL/min/kg
- clearance at 24 h [6]: 64 ± 13.1 mL/min/kg
- CLint scaled at 1 h, 1 µM [9]: 61.2 mL/min/kg
- CLint scaled at 1 h, 1 µM [10]: 10.8 mL/min/kg
- EC50 [11]: 0.05 to 0.1 µM
SMILES: Nc1ccc(-c2ccc3ncc(-c4noc(C(F)(F)F)n4)cc3c2)cc1 [Compound 19, 4-(3-(5-(Trifluoromethyl)-1,2,4-oxadiazol-3-yl)quinolin-6-yl)aniline]
- increase in antiviral potency compared to compound 15 ([4]; EC50 ratio, STL-2014-12): ~10 fold
- antiviral activity, drug added after 1 hpi (phases II and IV) [7]: antiviral activity disappeared
- antiviral activity, drug added at 0–1 h (phase I) and 0–14 h (phase III) [7]: significant antiviral activity
- thermal inactivation of virus at 55 °C [8]: significantly reduce the thermal inactivation
- virus activity at 57 °C [8]: maintained certain virus activity

- clearance at 24 h [6]: 106 ± 10 mL/min/kg
SMILES: CCc1nc(-c2cnc3ccc(-c4ccc(N)cc4)cc3c2)no1.Cl [Compound 21·HCl, 4-(3-(5-Ethyl-1,2,4-oxadiazol-3-yl)quinolin-6-yl)aniline Hydrochloride]
- replication of EV-D68 virus particles (plaque formation) [1]: significantly inhibited the replication of EV-D68 virus particles
- expression level of viral VP1 [2]: significantly inhibited the expression level of viral VP1 in a dose-dependent manner
- expression level of viral VP1 [3]: significantly inhibited the expression level of viral VP1 in a dose-dependent manner

SMILES: Cc1cc(CCCOc2c(C)cc(-c3noc(C(F)(F)F)n3)cc2C)on1 [Pleconaril, pleconaril, reference compound]
- protection against viral particles (PaSTRy) [12]: almost no protection
- antiviral activity, drug added after 1 hpi (phases II and IV) [7]: same experimental results
- antiviral activity, drug added at 0–1 h (phase I) and 0–14 h (phase III) [7]: same experimental results
- thermal inactivation of virus at 55 °C [8]: significantly reduce the thermal inactivation

Source: PMC9661475 (Journal of Medicinal Chemistry, 2022)
